Drawing on ChEMBL document CHEMBL4513216, “Probing the Open Global Health Chemical Diversity Library for Multistage-Active Starting Points for Next-Generation Antimalarials” (ACS Infect Dis, 2020), this text covers cytotoxicity for 64 molecules.

A short description of the data set: Toxicity liver stage against HepG2, at 10uM. Type of data set: cell-based. The arrangement: test concentration 10 uM, cell line HepG2-A16-CD81EGFP. The following applies: human, HepG2-A16-CD81EGFP cells; read-out: INHIBITION
The essentials:
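Uninfected HepG2-A16-CD81EGFP cells, 3 × 10^3 per well, 1536-well, plated on prespotted compound at 10 μM final, parasite-free screening media added to match infected plates; puromycin 10 μM positive, DMSO 0.5% negative; run in parallel with 48 h PbLuc assay at 37 °C, 5% CO2; viability by CellTiter-Glo luminescence, normalized to controls.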
As for `COc1ccc(-c2nnc([C@H]3CCN(CC4CC4)C3)o2)cc1`, the cytotoxicity at 10 µM is -4.6%.
For `CC1=C[C@@H](CC#N)[C@H](C(C)C)C[C@H]1CC(=O)N1CCN(C)CC1`, the cytotoxicity at 10 µM is -4.42%.
Next, `CN1C[C@H](O)C[C@H]1c1nc(-c2ccc3c(c2)OCO3)no1`: 6.88%; `O=c1c2cnc(N3CCOCC3)nc2ccn1-c1ccccc1`: -3.12%; `CCOc1ccc(C(=O)Nc2ccn(CC)n2)cc1`: 3.16%.
On to `Cn1cc(NC(=O)c2cc3c(s2)CCCC3)cn1`, for which the cytotoxicity at 10 µM was -2.17%.
Next, `CNC(=O)c1cnn2c(C3CCCN3)ccnc12` (centres undefined): 8.88%; `Cc1cnc(C(=O)NCC2Cc3ccccc3O2)cn1` (centres undefined): -0.71%.
In the case of `N#Cc1cccnc1NCCc1cc(F)cc2c1OCOC2`, the cytotoxicity at 10 µM was determined as 19.5%.
As to `CC(C)c1nnc(CN2CC(n3cccn3)C2)o1`, the cytotoxicity at 10 µM was -149%.
Next, `CS(=O)(=O)c1ccc(NC(=O)NCCC2=CCCCC2)cc1`: -0.529%.
On to `CN(CC(=O)NC(C)(C)C)C(=O)c1cccn1CCc1ccccc1`, for which the cytotoxicity at 10 µM was determined as 6.1%.
In the case of `COc1ccccc1OCCNC(=O)NCC(C)C`, the cytotoxicity at 10 µM was found to be 7.54%.
On to `CC1CCN(C(=O)c2occc2COc2cccc(C#N)c2)CC1`, for which the cytotoxicity at 10 µM worked out at 0.106%.
With `Cc1nc(COc2ccc(OCC(N)=O)cc2)oc1C`, the cytotoxicity at 10 µM was 4.68%.
For `Cc1c(C(=O)NC2=NCCS2)cnn1-c1ccc(Br)cc1`, the cytotoxicity at 10 µM is -0.647%.
On to `Cc1c(Cl)cccc1NC(=O)CCNc1ccc(C#N)cn1`, for which the cytotoxicity at 10 µM was -0.106%.
With `COC(=O)N1CCC(Nc2cccc(F)c2C(C)=O)C1` (centres undefined), the cytotoxicity at 10 µM came out at 11.2%.
Next, `Cc1ccc(C(=O)NCCNC(=O)c2cncnc2C(C)C)cc1F`: 9.52%; `COC(=O)C1CN(CC(=O)Nc2cccc(OC)c2)c2ccccc21` (centres undefined): 11.1%.
Turning to `O=C(Nc1cnc(C2CC2)nc1)N1CCCC1`, the cytotoxicity at 10 µM was -14.9%.
In the case of `Cc1nn(C)c(N2CCOCC2)c1CNCC1CCCN1C` (centres undefined), the cytotoxicity at 10 µM was -1.96%.
Regarding `CS(=O)(=O)NCCC(=O)NC1(c2ccc(F)cc2)CCCC1`, the cytotoxicity at 10 µM was -1.1%.
With `Cc1nc(C)c(C)c(N2CCC3(CCOC3)C2)n1` (centres undefined), the cytotoxicity at 10 µM is -1.31%.
Next, `CCN(CC(=O)NC(C)C)C(=O)C(C)(C)c1ccc2c(c1)OCCO2`: -2.79%; `Cn1cccc(NC(=O)COc2ccc(Cl)cc2)c1=O`: 4.69%.
For `COc1ccccc1-c1cc(NC(=O)CCS(=O)(=O)C2CCCC2)[nH]n1`, the cytotoxicity at 10 µM is -123%.
As to `COc1c(C)cnc(CNC(=O)CCc2nc3ccccc3[nH]2)c1C`, the cytotoxicity at 10 µM was -5.27%.
As for `CCc1cnc(CN2CCOC(c3nc(C)n[nH]3)C2)o1` (centres undefined), the cytotoxicity at 10 µM is -4.83%.
Take `COc1ccccc1OCCC(=O)NCc1ncc(C)c(OC)c1C`: the cytotoxicity at 10 µM was -3.63%.
The same measure for `CC(C(=O)NC(C)(C)C)N1CCC(C(=O)Nc2cnccn2)CC1` (centres undefined): -1.36%; for `Cc1cccnc1NC(=O)C1CCN(C(C)C(=O)NC(C)(C)C)CC1` (centres undefined): 3.15%.
`O=C(c1cccc(-c2ccc(F)cc2)c1)N1CCCC(O)(CO)CC1` (centres undefined): the cytotoxicity at 10 µM is -4.77%.
With `COc1ccc(C(=O)N2CCN(C(=O)Cn3nccc3C)CC2)cc1`, the cytotoxicity at 10 µM is 6.88%.
For `CCN(CCCN1CCOCC1)C(=O)c1cnn(CC)c1`, the cytotoxicity at 10 µM is 46.6%.
Take `COc1ccccc1OCc1cc(C(=O)N2CCS(=O)(=O)CC2)n[nH]1`: the cytotoxicity at 10 µM is -2.93%.
`CN(Cc1ccoc1)c1ccc(-c2nccn2C)nn1`: the cytotoxicity at 10 µM is -5.12%.
In the case of `CCc1ccc2nc(C)cc(C(=O)NC3CCNC3=O)c2c1` (centres undefined), the cytotoxicity at 10 µM was -4.65%.
As to `Cc1ncsc1CN1CC(C)(C2CC2)CC1=O` (centres undefined), the cytotoxicity at 10 µM is 0.832%.
Take `CCc1nc(N2CCCC(O)(CO)CC2)ncc1C` (centres undefined): the cytotoxicity at 10 µM is 10.8%.
The same measure for `Cc1cc(C(=O)NC(C)C(=O)Nc2cc(F)ccc2C)nc(C)n1` (centres undefined): -3.71%; for `Cc1ccc(SCCN(C)C(=O)c2cn(CCN)nn2)cc1`: -4.7%.
Take `COc1ccc(F)cc1C(=O)N1CC(c2ccncc2)C1`: the cytotoxicity at 10 µM is -4.93%.
With `CCc1ccc(-c2cn3c(C(=O)NCC(C)C(=O)NC)csc3n2)cc1` (centres undefined), the cytotoxicity at 10 µM came out at 9.21%.
The same measure for `Cc1nnc(NC(=O)N2CCCN(C3CCCC3)CC2)s1`: -3.16%.
Regarding `Cc1nn(C)cc1-c1ccnc(N(C)Cc2noc(C(C)C)n2)n1`, the cytotoxicity at 10 µM turned out to be 1.41%.
As for `CCSC(C)c1nc(-c2ccc(C)nn2)no1` (centres undefined), the cytotoxicity at 10 µM was -6.24%.
For the molecule `Cc1cccc(C2CCCN(C(=O)CN3CCC(C(N)=O)CC3)C2)c1` (centres undefined), the cytotoxicity at 10 µM is -5.17%.
On to `CCC(=O)c1ccc(OCC(=O)NC(C)c2nnc(C)[nH]2)cc1` (centres undefined), for which the cytotoxicity at 10 µM is 5.37%.
In the case of `O=C(c1ncccc1O)N1CCc2c(ncnc2N2CCOCC2)C1`, the cytotoxicity at 10 µM is -3.99%.
Take `CC(C)(O)CCc1cccc(C(=O)N2CCC3(CCOCC3)CC2)c1`: the cytotoxicity at 10 µM came out at 1.14%.
Take `COc1ccccc1OCc1cc(C(=O)N2[C@H](C)CC[C@@H]2C)n[nH]1`: the cytotoxicity at 10 µM is -2.01%.
For `CCNC(=O)[C@@H]1C[C@H](N)CN1c1cc(C(F)(F)F)nc(N2CCCC2)n1`, the cytotoxicity at 10 µM is -3.97%.
Regarding `COc1ccccc1OCc1cc(C(=O)N2CCC(C(C)O)CC2)n[nH]1` (centres undefined), the cytotoxicity at 10 µM worked out at 0.127%.
Consider `Cc1ncsc1CCNC(=O)Cn1nc(C)n(Cc2ccccc2)c1=O`, for which the cytotoxicity at 10 µM stood at 7.48%.
As to `CC(C)c1cc(NC(=O)c2cccnc2)[nH]n1`, the cytotoxicity at 10 µM is -4.24%.
Consider `Cc1cccc(-c2noc(CN3CCOC(Cn4cccn4)C3)n2)c1` (centres undefined), for which the cytotoxicity at 10 µM is -3.07%.
Next, `O=C(NCc1ccccn1)C1=NN(c2ccccc2)C(=O)CN1`: -0.855%; `Cc1cc(C)n(CC2CCCN2C(=O)c2nccc3ccccc23)n1` (centres undefined): -7.49%; `CCN(C)c1ncnc2c1CCN(C(=O)c1ccoc1C)CC2`: -0.675%.
Turning to `Cc1ccc(SCCN(C)C(=O)c2cn(C3CCC(N)CC3)nn2)cc1` (centres undefined), the cytotoxicity at 10 µM was -8.59%.
`CC(C)NC(=O)CN(C)CC(=O)Nc1ccnn1C(C)C1CC1` (centres undefined): the cytotoxicity at 10 µM is -6%.
In the case of `CNc1ccnc(N2C[C@H]3CC[C@@H](C2)N(CCOC)C3=O)n1`, the cytotoxicity at 10 µM was found to be 7.64%.
As to `Cc1ccc2nc(CNCCCOc3ccccc3)cc(O)c2c1` [UCSF924], the cytotoxicity at 10 µM was found to be 5.5%.
